# Test results: ChEMBL document CHEMBL2331391, “Peroxisome proliferator-activated receptor-γ mediates the anti-inflammatory effect of 3-hydroxy-4-pyridinecarboxylic acid derivatives: synthesis and biological evaluation” (Eur J Med Chem, 2013)
# Active and inactive are the calls of the source. No cut-off for these calls is given here.
# Legend:
# Macrophage [1] = assay: Increase in PPAR-gamma mRNA transcript level in human macrophages at 10 uM by quantitative PCR analysis; assay type: functional, cell-based
# [2] = target: T1, Peroxisome proliferator-activated receptor gamma (Mus musculus) (UniProt P37238); assay: Induction of PPAR-gamma promoter activity in LPS-stimulated mouse CMT93 cells at 10 uM preincubated for 30 mins before LPS-challenge measured after 6 hrs post challenge by luciferase reporter gene assay; assay type: cell-based
# T1 sequence (whole entry): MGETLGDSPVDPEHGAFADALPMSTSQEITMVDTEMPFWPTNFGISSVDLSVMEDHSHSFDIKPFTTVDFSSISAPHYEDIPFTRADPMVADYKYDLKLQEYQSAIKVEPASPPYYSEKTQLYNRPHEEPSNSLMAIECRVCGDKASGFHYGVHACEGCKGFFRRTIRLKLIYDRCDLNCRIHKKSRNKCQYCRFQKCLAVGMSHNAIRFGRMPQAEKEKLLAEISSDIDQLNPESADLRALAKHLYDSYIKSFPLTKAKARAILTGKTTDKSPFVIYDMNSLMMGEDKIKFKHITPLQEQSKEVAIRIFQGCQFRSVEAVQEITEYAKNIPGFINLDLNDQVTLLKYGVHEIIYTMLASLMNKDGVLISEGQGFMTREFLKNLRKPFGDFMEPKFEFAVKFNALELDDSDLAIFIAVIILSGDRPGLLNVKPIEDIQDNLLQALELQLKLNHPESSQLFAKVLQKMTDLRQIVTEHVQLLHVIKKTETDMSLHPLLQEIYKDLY
# In short: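 CMT-93 cells (1×10⁵/well) were transfected with an NF-κB or PPRE luciferase reporter plus CMV-β-Gal. At 24 h they were treated with compound for 30 min, then with 100 ng/mL LPS for 6 h. Cells were lysed in Tris/EDTA/DTT/Triton buffer and supernatant luciferase was read by luminometer. Results are fold over untreated cells.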
# [3] = Antiinflammatory activity in human macrophages assessed as inhibition of LPS-induced TNFalpha release at 5 uM preincubated for 30 mins before LPS-challenge measured after 24 hrs post challenge by ELISA (reference value: 1682 +/-190 ng/ml); assay type: functional, Macrophage
# In short: (§1)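 Human blood PBMC-derived macrophages were used after 10 days of culture. Purity >95% (esterase, CD14, morphology). Cells were pretreated 30 min at 37 °C with compound, then given 100 ng/mL LPS (S. enteritidis) for 24 h. TNFα, IL-1β and IL-8 in conditioned medium were measured by ELISA. Working solutions were endotoxin-tested by LAL (<3 pg/mL).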
# [4] = Antiinflammatory activity in human macrophages assessed as inhibition of LPS-induced IL8 release at 5 uM preincubated for 30 mins before LPS-challenge measured after 24 hrs post challenge by ELISA (reference value: 7.86 +/-0.17 ng/ml); assay type: functional, Macrophage; in short: as §1
# [5] = Antiinflammatory activity in human macrophages assessed as inhibition of LPS-induced TNFalpha release at 10 uM preincubated for 30 mins before LPS-challenge measured after 24 hrs post challenge by ELISA (reference value: 1682 +/-190 ng/ml); assay type: functional, Macrophage; in short: as §1
# [6] = Antiinflammatory activity in human macrophages assessed as inhibition of LPS-induced TNFalpha release at 1 uM preincubated for 30 mins before LPS-challenge measured after 24 hrs post challenge by ELISA (reference value: 1682 +/-190 ng/ml); assay type: functional, Macrophage; in short: as §1
# [7] = Antiinflammatory activity in human macrophages assessed as inhibition of LPS-induced IL8 release at 1 uM preincubated for 30 mins before LPS-challenge measured after 24 hrs post challenge by ELISA (reference value: 7.86 +/-0.17 ng/ml); assay type: functional, Macrophage; in short: as §1
# [8] = Antiinflammatory activity in human macrophages assessed as inhibition of LPS-induced IL8 release at 10 '-2 uM preincubated for 30 mins before LPS-challenge measured after 24 hrs post challenge by ELISA (reference value: 7.86 +/-0.17 ng/ml); assay type: functional, Macrophage; in short: as §1
# [9] = Antiinflammatory activity in human macrophages assessed as inhibition of LPS-induced TNFalpha release at 100 uM preincubated for 30 mins before LPS-challenge measured after 24 hrs post challenge by ELISA (reference value: 1682 +/-190 ng/ml); assay type: functional, Macrophage; in short: as §1
# Macrophage [10] = assay: Antiinflammatory activity in human macrophages assessed as inhibition of LPS-induced IL-8 release at 10 uM preincubated for 30 mins before LPS-challenge measured after 24 hrs post challenge by ELISA; assay type: functional, cell-based; in short: as §1
# [11] = Antiinflammatory activity in human macrophages assessed as inhibition of LPS-induced IL8 release at 100 uM preincubated for 30 mins before LPS-challenge measured after 24 hrs post challenge by ELISA (reference value: 7.86 +/-0.17 ng/ml); assay type: functional, Macrophage; in short: as §1
# Macrophage [12] = assay: Antiinflammatory activity in human macrophages assessed as inhibition of LPS-induced TNFalpha release at 10 uM preincubated for 30 mins before LPS-challenge measured after 24 hrs post challenge by ELISA; assay type: functional, cell-based; in short: as §1
# [13] = Antiinflammatory activity in human macrophages assessed as inhibition of LPS-induced TNFalpha release at 10 '-3 uM preincubated for 30 mins before LPS-challenge measured after 24 hrs post challenge by ELISA (reference value: 1682 +/-190 ng/ml); assay type: functional, Macrophage; in short: as §1
# [14] = Antiinflammatory activity in human macrophages assessed as inhibition of LPS-induced IL8 release at 10 uM preincubated for 30 mins before LPS-challenge measured after 24 hrs post challenge by ELISA (reference value: 7.86 +/-0.17 ng/ml); assay type: functional, Macrophage; in short: as §1
# Macrophage [15] = assay: Antiinflammatory activity in human macrophages assessed as inhibition of LPS-induced IL-1beta release at 10 uM preincubated for 30 mins before LPS-challenge measured after 24 hrs post challenge by ELISA; assay type: functional, cell-based; in short: as §1
# [16] = Antiinflammatory activity in human macrophages assessed as inhibition of LPS-induced IL8 release at 10 '-3 uM preincubated for 30 mins before LPS-challenge measured after 24 hrs post challenge by ELISA (reference value: 7.86 +/-0.17 ng/ml); assay type: functional, Macrophage; in short: as §1
# [17] = Antiinflammatory activity in human macrophages assessed as inhibition of LPS-induced TNFalpha release at 10 '-2 uM preincubated for 30 mins before LPS-challenge measured after 24 hrs post challenge by ELISA (reference value: 1682 +/-190 ng/ml); assay type: functional, Macrophage; in short: as §1
# [18] = Cytotoxicity against human macrophages at 10 '5 uM after 72 hrs by MTT assay; assay type: cell-based; settings: macrophage
# [19] = Cytotoxicity against human macrophages up to 100 uM after 72 hrs by MTT assay; assay type: cell-based; settings: macrophage
# [20] = Cytotoxicity against human macrophages at 10 '4 uM after 72 hrs by MTT assay; assay type: cell-based; settings: macrophage
smiles,measurement,setting,value
CN(CCOc1ccc(CC2SC(=O)NC2=O)cc1)c1ccccn1 (stereo unspecified),Activity,Macrophage [1],Active
same,Activity,[2],Active
Cc1c(O)c(C(=O)O)cc[n+]1C.[Cl-],Activity,[3],1394 ng/mL
same,Activity,[4],7.34 ng/mL
same,Activity,[5],1404 ng/mL
same,Activity,[6],1368 ng/mL
same,Activity,[7],7.04 ng/mL
same,Activity,[8],7.23 ng/mL
same,Activity,[9],901 ng/mL
same,inhibition,Macrophage [10],Active
same,Activity,[11],4.03 ng/mL
same,inhibition,Macrophage [12],Active
same,Activity,[13],1626 ng/mL
same,Activity,[14],6.4 ng/mL
same,inhibition,Macrophage [15],Active
same,Activity,[16],7.45 ng/mL
same,Activity,[17],1418 ng/mL
O=C(O)c1ccccc1O,inhibition,Macrophage [10],Active
same,inhibition,Macrophage [12],Active
same,inhibition,Macrophage [15],Active
O=C(O)c1ccnc(CO)c1O,Activity,[18],Toxic
same,Activity,[19],Non-toxic
same,inhibition,Macrophage [10],inactive
same,Activity,[20],Toxic
same,inhibition,Macrophage [12],inactive
same,inhibition,Macrophage [15],inactive
Cc1cc(C(=O)O)c(O)c(CO)n1,inhibition,Macrophage [10],Active
same,inhibition,Macrophage [15],Active
CCc1nccc(C(=O)O)c1O,inhibition,Macrophage [10],inactive
same,inhibition,Macrophage [12],inactive
same,inhibition,Macrophage [15],inactive
